Common to all, as to type: functional, cell-based
The nature of assay [1]: Glycomer activity determined as growth inhibition of human glioblastoma LN18 cells. In a few lines:
(§1)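 Cells grown 24 h with FCS, then 24 h without FCS, then exposed to glycomers at increasing concentrations in serum-free medium for 24 h. MTT at 0.2 mg/mL was added for the last 2 h, formazan was dissolved in 0.1 N HCl/2-propanol and read at 540 nm. Growth inhibition = treated/control MTT reduction. IC50 is the concentration giving 50% inhibition from dose–response curves. Triplicate, mean ± SD.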

The nature of assay [2]: Glycomer activity determined as growth inhibition of human glioblastoma LNZ308 cells. A digest of the protocol: as §1
Assay [3] can be described thus: Apoptosis index was determined against human glioblastoma LN18 cells at concentration of 25 uM after total exposure time of 24 hours. A digest of the protocol:
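Cells seeded to half confluence in DMEM-10% FCS for 24 h, then held 24 h without FCS before glycomer addition in serum-free medium. At the end of the incubation, histone-associated DNA fragments (mono- and oligonucleosomes) in still-adherent cells were measured by photometric ELISA (absorbance 405 nm). Apoptosis index = absorbance of treated / untreated wells, untreated set at 1.00. Done in triplicate.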

Regarding `C=CCO[C@H]1[C@H](O)[C@H](COS(=O)(=O)c2cccc(C(F)(F)F)c2)O[C@@H](Oc2ccc(Br)cc2)[C@H]1OC(=O)CCC`, the half-maximal inhibitory concentration (IC50) in assay [1] (Homo sapiens, LN-18) is greater than 50 µM; in assay [2] (Homo sapiens, LNZ308), greater than 50 µM.
As to `C=CCO[C@H]1[C@H](O)[C@H](COCc2ccccc2)O[C@@H](Oc2ccc(Br)cc2)[C@H]1OC(=O)CCC`, the IC50 in assay [1] (Homo sapiens, LN-18) is greater than 50 µM; in assay [2] (Homo sapiens, LNZ308), greater than 50 µM.
As for `C=CCO[C@H]1[C@H](O)[C@H](COS(=O)(=O)c2cccc(C(F)(F)F)c2)O[C@@H](Oc2ccc(I)cc2)[C@H]1OC(=O)CCc1ccccc1`, the IC50 is greater than 50 µM in assay [1] (Homo sapiens, LN-18) and greater than 50 µM in assay [2] (Homo sapiens, LNZ308).
As to `CCCC(=O)O[C@@H]1[C@H](Oc2ccc(I)cc2)O[C@@H](COS(=O)(=O)c2cccc(C(F)(F)F)c2)[C@@H](O)[C@@H]1OC`, the IC50 in assay [1] (Homo sapiens, LN-18) turned out to be 26 µM; in assay [2] (Homo sapiens, LNZ308), 22 µM.
`C=CCO[C@H]1[C@@H](O)[C@H](COS(=O)(=O)c2cccc(C(F)(F)F)c2)O[C@@H](Oc2ccc(I)cc2)[C@H]1OC(=O)C(C)C`: the half-inhibitory concentration (IC50) in assay [1] (Homo sapiens, LN-18) was 18.5 µM; in assay [2] (Homo sapiens, LNZ308), 18 µM.
For `C=CCO[C@H]1[C@H](O)[C@H](COS(=O)(=O)c2cccc(C(F)(F)F)c2)O[C@H](Oc2ccc(I)cc2)[C@@H]1OC(=O)CCC` the same measures were 25 µM and 42 µM.
Regarding `C=CCOC1C(O)C(CNS(=O)(=O)c2cccc(C(F)(F)F)c2)OC(Oc2ccc(I)cc2)C1OC(=O)CCC` (stereo in doubt; 17a), the results for the IC50 in assay [1] (ln18) and in assay [2] (lnz308) were 25 µM and 26 µM, respectively.
As to `CCCC(=O)O[C@@H]1[C@H](Oc2ccc(I)cc2)O[C@@H](COCc2ccccc2)[C@@H](O)[C@@H]1OCCO`, the IC50 was greater than 50 µM in assay [1] (Homo sapiens, LN-18) and greater than 50 µM in assay [2] (Homo sapiens, LNZ308).
Take `C=CCO[C@H]1[C@H](O)[C@H](COCc2ccccc2)O[C@@H](Oc2ccc(OC)cc2)[C@H]1OC(C)=O`: the IC50 in assay [1] (Homo sapiens, LN-18) was greater than 50 µM; in assay [2] (Homo sapiens, LNZ308), greater than 50 µM.
In the case of `CO[C@@H]1[C@H](O)[C@H](Oc2ccc(I)cc2)O[C@@H](COS(=O)(=O)c2cccc(C(F)(F)F)c2)[C@H]1O`, the IC50 in assay [1] (Homo sapiens, LN-18) was greater than 50 µM; in assay [2] (Homo sapiens, LNZ308) it was greater than 50 µM.
`C=CCO[C@@H]1[C@H](O)[C@H](Oc2ccc(Br)cc2)O[C@@H](COCc2ccccc2)[C@H]1O`: in assay [3], the Apoptosis index worked out at 1.19. The IC50 was greater than 50 µM in assay [1] (Homo sapiens, LN-18) and greater than 50 µM in assay [2] (Homo sapiens, LNZ308).
Take `C=CCO[C@@H]1[C@H](OC(=O)CC)[C@H](Oc2ccc(I)cc2)O[C@@H](COS(=O)(=O)c2cccc(C(F)(F)F)c2)[C@H]1OCc1ccc(OC)cc1`: the IC50 is greater than 50 µM in assay [1] (Homo sapiens, LN-18) and greater than 50 µM in assay [2] (Homo sapiens, LNZ308).
In the case of `C=CCO[C@H]1[C@@H](O)[C@H](COCc2ccccc2)O[C@@H](Oc2ccc(I)cc2)[C@H]1OC(=O)CCC`, the IC50 in assay [1] (Homo sapiens, LN-18) is 20 µM; in assay [2] (Homo sapiens, LNZ308), 37 µM.
For `C=CCOC1C(O)C(CNS(=O)(=O)c2cccc(C(F)(F)F)c2)OC(Oc2ccc(I)cc2)C1O` (configuration not stated), in that order: 16 µM and 27 µM.
For `C=CCO[C@H]1[C@H](O)[C@H](COS(=O)(=O)c2cccc(C(F)(F)F)c2)O[C@@H](Oc2ccc(I)cc2)[C@H]1OC(C)=O`, in that order: 12.5 µM and 13 µM.
As for `C=CCO[C@H]1[C@H](O)[C@H](COS(=O)(=O)c2cccc(C(F)(F)F)c2)O[C@@H](Oc2ccc(I)cc2)[C@H]1OC(=O)CCC` (stereo in doubt; 8c), the IC50 came to 43 µM in assay [1] (ln18) and 41 µM in assay [2] (lnz308).
With `C=CCOC1C(O)C(CNS(=O)(=O)c2cccc(C(F)(F)F)c2)OC(Oc2ccc(I)cc2)C1OC(=O)CCC` (stereo in doubt; 10b), the half-maximal inhibitory concentration (IC50) in assay [1] (ln18) turned out to be 6.5 µM; in assay [2] (Homo sapiens, LNZ308), 17.5 µM.
Turning to `C=CCOC1C(O)C(CNS(=O)(=O)c2cccc(C(F)(F)F)c2)OC(Oc2ccc(I)cc2)C1OC(=O)C(C)C` (configuration not stated), the IC50 in assay [1] (Homo sapiens, LN-18) is 12.5 µM; in assay [2] (Homo sapiens, LNZ308) it was 7.5 µM.
For `C=CCO[C@H]1[C@H](O)[C@H](COS(=O)(=O)c2cccc(C(F)(F)F)c2)O[C@@H](Oc2ccc(I)cc2)[C@H]1OC(=O)CCC` (stereo in doubt; 16a), the IC50 in assay [1] (Homo sapiens, LN-18) is 40 µM; in assay [2] (Homo sapiens, LNZ308), 29 µM.
Take `CCCO[C@H]1[C@H](O)[C@H](COS(=O)(=O)c2cccc(C(F)(F)F)c2)O[C@@H](Oc2ccccc2)[C@H]1OC(=O)CCC`: the IC50 was greater than 50 µM in assay [1] (Homo sapiens, LN-18) and greater than 50 µM in assay [2] (Homo sapiens, LNZ308).
Consider `C=CCO[C@@H]1[C@H](O)[C@H](Oc2ccc(I)cc2)O[C@@H](COS(=O)(=O)c2cccc(C(F)(F)F)c2)[C@H]1O`, for which the IC50 in assay [1] (Homo sapiens, LN-18) was 21 µM; in assay [2] (Homo sapiens, LNZ308), 19 µM.
For `CCCC(=O)O[C@@H]1[C@H](Oc2ccc(I)cc2)O[C@@H](COCc2ccccc2)[C@@H](O)[C@@H]1OC`, in that order: greater than 50 µM and greater than 50 µM.
`CCCO[C@@H]1[C@H](O)[C@H](Oc2ccccc2)O[C@@H](COCc2ccccc2)[C@H]1O`: the Apoptosis index in assay [3] came to 1.29. In addition, the IC50 is greater than 50 µM in assay [1] (Homo sapiens, LN-18) and greater than 50 µM in assay [2] (Homo sapiens, LNZ308).
`CCCO[C@H]1[C@H](O)[C@H](COCc2ccccc2)O[C@@H](Oc2ccc(OC)cc2)[C@H]1OC(C)=O`: the IC50 in assay [1] (Homo sapiens, LN-18) was greater than 50 µM; in assay [2] (Homo sapiens, LNZ308) it was greater than 50 µM.
With `C=CCO[C@H]1[C@H](O)[C@H](COCc2ccccc2)O[C@@H](Oc2ccc(I)cc2)[C@H]1OC(=O)C(C)C`, the concentration for half-maximal inhibition (IC50) in assay [1] (Homo sapiens, LN-18) is greater than 50 µM; in assay [2] (Homo sapiens, LNZ308), greater than 50 µM.

Usually IC50 stands for the midpoint of a concentration-inhibition curve.

The record behind these values is ChEMBL document CHEMBL1145048, “Functionalized glycomers as growth inhibitors and inducers of apoptosis in human glioblastoma cells” (J Med Chem, 2003).
